Shown is part of a subset that was picked to be rich in hits.
ABCG2 inh: blocks JC-1 efflux by human ABCG2 transporter; 190,000 compounds, 0.1% hits; Q9UNQ0; IgMXP3 cells, flow cytometry; AID 1325; inhibition, % at 6.6 µM;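 active = inhibition above 80%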
Target sequence (Q9UNQ0 whole entry, looked up): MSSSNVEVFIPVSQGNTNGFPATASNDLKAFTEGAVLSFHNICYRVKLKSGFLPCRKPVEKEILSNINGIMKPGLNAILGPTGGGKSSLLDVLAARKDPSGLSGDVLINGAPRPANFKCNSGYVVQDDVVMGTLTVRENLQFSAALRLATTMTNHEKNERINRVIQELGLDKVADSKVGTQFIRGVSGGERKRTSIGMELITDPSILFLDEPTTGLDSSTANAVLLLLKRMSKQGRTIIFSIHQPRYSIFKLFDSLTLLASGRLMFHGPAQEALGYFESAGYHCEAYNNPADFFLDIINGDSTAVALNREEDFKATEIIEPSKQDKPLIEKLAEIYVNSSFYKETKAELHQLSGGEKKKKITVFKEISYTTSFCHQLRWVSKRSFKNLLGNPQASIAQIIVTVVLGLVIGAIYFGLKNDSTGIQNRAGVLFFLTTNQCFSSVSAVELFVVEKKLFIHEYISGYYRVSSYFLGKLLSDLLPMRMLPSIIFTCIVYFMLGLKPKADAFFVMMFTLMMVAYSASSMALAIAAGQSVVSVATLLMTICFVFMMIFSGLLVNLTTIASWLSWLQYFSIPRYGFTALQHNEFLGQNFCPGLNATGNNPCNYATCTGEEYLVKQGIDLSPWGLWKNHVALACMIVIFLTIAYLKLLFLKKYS
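Test system: IgMXP3 cells (ABCG2) mixed with DDAO far-red-labelled CCRF-Adr cells (ABCB1). Reagent: JC-1 transporter substrate. Compound dosing: single test compound dose, 6.6 µM final. Times: 10 min compound exposure, 25 °C. Detection: flow cytometry of retained JC-1 fluorescence. Read-out basis: efflux inhibition in percent versus controls. Controls: nicardipine and DMSO wells.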
FLuc act counter: firefly luciferase counter-screen for stimulation assays. AID 1027. activation factor at 10 µM. ATPlite luciferase biochemical, luminescence, 10 min; 0 = ATP-free wells, 1 = DMSO control. 200,000 tested, under 10 active;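 active = luciferase activation factor, scaled between plate controls, of at least 2 with compound at 10 µM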
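Material: Luciferase/luciferin reagent mix; Doses: test compounds dosed from 2 mM stocks in 100% DMSO; Schedule: 10 min incubation after luciferase reagent addition, room temperature; Measured by: luminescence from luciferase reaction; Read-out: luminescence gain marking luciferase activators.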
FLuc inh counter: counter-screen for luciferase assay inhibitors: firefly luciferase inhibition; ATPLite firefly luciferase biochemical luminescence, 10 min; inhibition, % at 10 µM; 200,000 compounds, 1.5% hits;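 active = inhibition above about 50% when tested at 10 µM, limit read from the data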
ABCB1 block: human ABCB1 inhibition, ABCG2 as counter-screen; 190,000 compounds, 0.067% hits; CCRF-Adr cells, JC-1 efflux, flow cytometry; inhibition, % at 6.6 µM; AID 1326; P08183; in the data active = inhibition above about 40%;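 also: higher value means more JC-1 retained so stronger ABCB1 efflux block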
Diaphorase act: diaphorase activation or chemical reduction counter-screen | Diaphorase/resazurin coupled assay, resorufin fluorescence, 16 min; hits give high values; 1 = vehicle wells, 0 = NADH-free wells | activation factor at 20 µM | 190,000 compounds, 0.005% hits;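 active = diaphorase activity raised at least twofold by the compound at 20 µM; inactive = activation factor below 2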
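Material: Purified diaphorase enzyme from Clostridium kluyveri | Buffer or medium: 50 mM HEPES pH 7.4 with 4.542 mM MgCl2, 0.005% Tween 20 | Times: 16 min enzyme reaction, ambient temperature | Signal: Red resorufin fluorescence at 544/590 nm excitation/emission | Measure: Increased resorufin signal from activators or reducing compounds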
ABCB6 inh MLPCN: blocks the human ABCB6 transporter. AID 602162. fluorescence ratio to DMSO, % at 10 µM. 360,000 compounds, 0.19% hits. K562-ABCB6 porphyrin accumulation, flow cytometry, 1 h; hits give low values;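 active = fluorescence ratio to DMSO below 75%, the collection mean minus 3 SD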;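 also: signal is porphyrin accumulated inside mitochondria; lower ratio means ABCB6 inhibition with less porphyrin fluorescence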
A number is an active result; n = inactive; x = no result given.

SMILES	ABCG2 inh	FLuc act counter	FLuc inh counter	ABCB1 block	Diaphorase act	ABCB6 inh MLPCN
O=C(NC1CC1)c1ccc2c(Cl)c3c(nc2c1)CCCC3	n	n	n	n	n	n
Cc1ccc2nc(NC(=O)CCn3c(=O)sc4ccccc43)sc2c1	n	n	n	n	n	72.0
COc1ccc(NC(=O)/C(Cl)=C(/Cl)S(=O)(=O)Cc2ccccc2)cn1	n	n	n	n	n	60
Fc1ccc(-c2nnc(-c3ccc(Cl)cc3)o2)cc1	n	n	n	n	n	n
Cc1cc(NC(=O)NC(=O)c2ccc(F)cc2F)n[nH]1	n	n	53	n	n	n
CC(=O)NCCSc1ccc(S(=O)(=O)N2CCCC2)cn1	x	x	x	x	x	n
CCNC(=S)NNC(=O)c1cc(-c2ccc(OC)cc2)nc2ccccc12	n	n	96.2	n	n	n
O=C(Nc1ccc2nc(-c3cccs3)[nH]c2c1)c1ccco1	n	n	62	n	n	n
COc1ccc(S(=O)(=O)NCC(c2ccc(F)cc2)N2CCOCC2)cc1Br (centres undefined)	x	x	x	x	x	n
CCn1cc(Cl)c(C(=O)Nc2ccc3c(c2)OCCO3)n1	n	n	74	n	n	n
Cc1ccsc1C(=O)N1CCN(S(=O)(=O)c2cccc(F)c2)CC1	x	x	x	x	x	n
COc1ccc(NC(=O)C(Cl)=C(Cl)Cl)cn1	n	n	n	n	n	n
O=C(COc1ccccc1Cl)NCCNC(=O)c1cccnc1	x	x	x	x	x	n
CN(C)c1ccc(C(=S)Nc2ccccc2)cc1	n	n	56	n	n	n
Cc1ccc(CN2CCC[C@]3(N[C@H](c4ccc(C(F)(F)F)cc4)[C@@H]4C(=O)N(Cc5ccccc5)C(=O)[C@@H]43)C2=O)cc1	x	x	x	x	x	n
CCCN1C=CC(=C/C=C(\C#N)C(=O)OCC)C=C1	n	n	58	n	n	x
Cc1ccc(C(=O)n2c(N)nc3ccccc32)cc1	n	n	96.7	n	n	n
CC1(C(=O)Nc2cccc(NS(C)(=O)=O)c2)CCN1CCc1ccccc1 (centres undefined)	x	x	x	x	x	n
COc1ccc(C(CNC(=O)c2ccc(OCc3csc(C)n3)cc2)N2CCCC2)cc1 (centres undefined)	x	x	x	x	x	n
O=C(/C=C/Nc1ccc(F)cc1)c1ccco1	n	n	91.6	n	n	n
C=CCn1c(Sc2nnc(C)s2)nc2c1c(=O)[nH]c(=O)n2C	n	n	n	n	n	68
CCCCNC(=O)c1oc2ccc(S(=O)(=O)N3CCCC3)cc2c1C	x	x	x	x	x	n
CCc1ccc(NC(=O)CSc2nc(=O)n3cc(C)ccc3n2)cc1	x	x	x	x	x	n
CCOC(=O)Cc1ccc2sc(-c3ccccc3)nc2c1	n	n	73.6	n	n	n
C=CCn1c(SCC(=C)C)nc2c1c(=O)[nH]c(=O)n2C	x	x	x	x	x	n
SMILES	ABCG2 inh	FLuc act counter	FLuc inh counter	ABCB1 block	Diaphorase act	ABCB6 inh MLPCN
Clc1ccc(-c2nnc(-c3ccccc3)o2)c(Cl)c1	n	n	86	n	n	n
Cc1nc(Nc2ccc(C(=O)O)cc2)sc1-c1ccccc1	n	n	n	n	n	n
COc1ccc(NC(=O)c2cc([N+](=O)[O-])ccc2O)cc1	n	n	95.6	n	n	n
O=C(N/N=C/c1ccc2c(c1)OCO2)c1ccc2c(c1)OCCO2	n	n	80	n	n	n
COc1ccc(NC(=O)c2csc(Cc3ccccc3)n2)cc1	x	n	n	x	n	n
Oc1c(Br)cc(C=Nc2ccc3nc(-c4ccccc4)[nH]c3c2)c(O)c1Br	n	n	56	n	n	x
COc1ccc(NC(=O)C(C)(C)Oc2ccc(Cl)cc2)cn1	x	x	x	x	x	n
CCOC(=O)c1ccc(N/C=C/C(=O)c2ccc(OC)c(OC)c2)cc1	n	n	n	n	n	n
C(/CCc1ccccc1)=N\Nc1nc2ccccc2[nH]1	n	n	84	n	n	n
CC(=O)Nc1cc2c3ccccc3ccc2c2ccccc12	x	x	x	x	x	74
Cc1ccc(C)c(CC(=O)N2CCCCC2c2cc(C(=O)Nc3ccc(F)c(Cl)c3)no2)c1 (centres undefined)	x	x	x	x	x	n
CCNC(=S)NNC(=O)c1cc(-c2cccc(OCC)c2)nc2ccccc12	n	n	58	n	n	n
CCOC(=O)c1ccc(N/C=C/C(=O)c2ccco2)cc1	n	n	61.6	n	n	n
Cc1cc(O)ccc1NC(=O)Cc1cccc2ccccc12	x	x	x	x	x	n
COc1ccc(CN(C)C[C@H]2OCCCC[C@@H](C)Oc3ccc(NC(=O)c4ccccc4)cc3C(=O)N([C@H](C)CO)C[C@@H]2C)cc1	x	x	x	x	x	n
COc1ccc(-c2cc(=O)c3cc(F)ccc3[nH]2)cc1	n	n	n	n	n	n
CN=c1scc(-c2ccccc2F)n1/N=C/c1ccc[nH]1	n	n	97	n	n	n
CCCN(CC(=O)Nc1ccccc1OC)C(=O)CCNC(=O)c1ccccc1OC	x	x	x	x	x	n
COc1cc(/C=N/Nc2nncn2/N=C/c2ccc(O)c(OC)c2)ccc1O	n	n	96	n	n	n
O=C(Cc1cccs1)N1CCN(S(=O)(=O)c2cccc([N+](=O)[O-])c2)CC1	x	x	x	x	x	n
O=C(Nc1cccnc1)c1sc2cccc(F)c2c1Cl	n	n	n	n	n	n
O=C(Nc1ccc2c(c1)OCCO2)c1ccc2ccccc2n1	n	n	62	n	n	n
O=C(Nc1ccccn1)c1sc2cccc(F)c2c1Cl	n	n	81	n	n	n
O=C(N/N=C/c1ccccc1O)c1ccc2c(c1)OCO2	x	x	x	x	x	n
Cc1nc(Nc2ccccc2)sc1-c1ccccc1	n	n	84.9	n	n	n
SMILES	ABCG2 inh	FLuc act counter	FLuc inh counter	ABCB1 block	Diaphorase act	ABCB6 inh MLPCN
COc1ccc(-c2nc3ccc([N+](=O)[O-])cc3[nH]2)cc1	n	n	n	n	n	n
CCN(CC)C(=O)COc1ccc(/C(C)=N/NC(=O)c2ccccc2O)cc1	n	n	63.2	n	n	n
COC(=O)c1ccc2nc(NC(=O)C(C)(C)C)sc2c1	n	n	95	n	n	n
N#Cc1ccccc1NC(=O)c1ccc2c(Cl)c3c(nc2c1)CCCC3	n	n	50.4	n	n	n
C(=N\Nc1nc2ccccc2[nH]1)/C1CCCCC1	n	n	74	n	n	n
COc1cc(C(=O)NCCNc2nc3ccc(C)cc3cc2C#N)cc(OC)c1OC	x	x	x	x	x	n
CCCCOc1cccc(-c2cc(C(=O)NNC(=S)NCC)c3ccccc3n2)c1	n	n	n	n	n	n
COc1cccc(-c2cc(C(=O)NN3CCOCC3)c3ccccc3n2)c1	n	n	n	n	n	n
CCNC(=S)Nc1ccc(Cc2nc3ccccc3[nH]2)cc1	x	x	x	x	x	n
O=C1c2ccccc2S(=O)(=O)N1CC1CC(c2ccc(Cl)cc2)=NO1 (centres undefined)	n	n	50.1	n	n	n
CCOC(=O)c1nn(-c2ccc(Cl)cc2)cc1O	x	x	x	x	x	n
O=C(Nc1ccc(Cl)cc1Cl)c1n[nH]c(Cn2cncn2)n1	n	n	63.7	n	n	n

Source: PubChem
